Shown are actives, neighbours in structure and some others; about 1.2% of the full set was active somewhere.
M1 ag parental: counter-screen for M1 agonists: effect in parental CHO-K1 cells | activation, % at 3 µM | AID 602248 | Fluo-8 calcium fluorescence; scaled to maximal ATP response, vehicle zero | 360,000 compounds, 0.48% hits; in the data active = activation above about 15%;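 note: untransfected CHO-K1 host cells lacking M1 receptor as counterscreen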
CHO-K1 Ca antag: M1 antagonist counterscreen hit in parental CHO-K1 cells | ATP-induced calcium, Fluo-8 fluorescence | inhibition, % at 3 µM | 360,000 compounds, 0.6% hits | AID 602250;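 active = inhibition above a per-plate cutoff, the plate's mean sample inhibition plus 3 SD, cut at about 24% in these data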;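 note: 0% = DMSO plus EC80 ATP and 100% = DMSO alone without ATP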
TRPML3 ag: human mucolipin-3 channel agonism | Q8TDD5 | 220,000 compounds, 0.29% hits | HEK293 TRPML3-YFP, Fluo-8 calcium fluorescence; 100% = the carbachol control signal | activation, % at 3 µM | AID 1448;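 active = activation above its plate's cutoff, the mean activation of the plate's test wells plus 3 SD, cut at about 12% in these data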;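 note: 0% = DMSO only wells and 100% = carbachol wells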
Target sequence (Q8TDD5 whole entry, looked up): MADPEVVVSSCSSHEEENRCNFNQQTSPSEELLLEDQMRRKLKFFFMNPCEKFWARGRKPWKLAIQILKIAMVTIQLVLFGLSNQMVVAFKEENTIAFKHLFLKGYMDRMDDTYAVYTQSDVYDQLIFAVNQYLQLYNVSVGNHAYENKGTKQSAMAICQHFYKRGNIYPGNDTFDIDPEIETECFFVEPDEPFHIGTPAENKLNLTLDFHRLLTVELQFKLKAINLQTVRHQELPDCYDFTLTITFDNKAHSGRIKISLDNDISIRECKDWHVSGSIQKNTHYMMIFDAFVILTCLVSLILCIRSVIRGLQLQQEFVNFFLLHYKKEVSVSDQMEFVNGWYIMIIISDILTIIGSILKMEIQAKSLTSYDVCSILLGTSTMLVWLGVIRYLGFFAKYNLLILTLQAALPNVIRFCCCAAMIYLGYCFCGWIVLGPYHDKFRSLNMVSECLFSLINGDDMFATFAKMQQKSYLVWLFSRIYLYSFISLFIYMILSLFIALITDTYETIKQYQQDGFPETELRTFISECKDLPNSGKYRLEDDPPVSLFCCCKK
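system = HEK293 cells stably carrying human TRPML3-YFP | doses = one concentration, 3 µM nominal, 0.3% DMSO | timing = dye loading 1 h 37 °C then 30 min ambient, 125 s read | detection = Fluo-8 calcium dye fluorescence, ex 470-495, em 515-575 nm | benchmarks = high control carbachol 87 µM, low control DMSO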
zfTRPN1 agonist: zebrafish TRPN1 (NompC) channel agonism. HEK293 zebrafish TRPN1-YFP, Fluo-8 calcium fluorescence; 100% = response to 87 µM carbachol. activation, % at 3 µM. 220,000 compounds, 0.18% hits. AID 1424;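 active = activation above its plate's cutoff, the mean activation of test wells on that plate plus 3 SD, cut at about 19% in these data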;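 note: 0% = DMSO alone and 100% = 87 µM carbachol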
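System: zebrafish TRPN1-YFP in HEK293 cells / Dosing: 3 µM single point / Timing: dye loading 1 h at 37 °C, then 30 min room temperature / Signal: Fluo-8 calcium fluorescence, excitation 470-495 nm, emission 515-575 nm / Read-out basis: percent activation from peak over basal fluorescence ratio, control-normalized / Control set: high carbachol 87 µM, low DMSO alone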
M1 PAM parental: M1 PAM counterscreen hit in parental CHO-K1 cells; 360,000 compounds, 0.02% hits; activation, % at 3 µM; ATP EC20, Fluo-8 calcium fluorescence; 0% at ATP EC20, 100% at ATP max;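 active = activation above the run cutoff, the mean activation of all test compounds plus 3 SD, cut at about 40% in these data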;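 note: peak over basal fluorescence ratio in a 140 s read after ATP addition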
The depositor's hits bear a star; · = no result given.

SMILES | M1 ag parental | CHO-K1 Ca antag | TRPML3 ag | zfTRPN1 agonist | M1 PAM parental
CC(C)C(=O)Nc1cccc(COc2ccccc2CN(Cc2ccccc2)C(=O)OC(C)(C)C)c1 | 2 | -12 | · | · | 5
CC[C@H](C)[C@@H](CO)NC(=O)[C@H]1O[C@@H](n2ccc(=O)[nH]c2=O)[C@H](O)[C@@H]1O | 0 | 10 | · | · | -4
Nc1c([N+](=O)[O-])c(=O)sc2ccccc12 | 15* | -1 | 1 | 0 | 10
O=C(Nc1ccc(F)cc1)Nc1cnccn1 | 2 | -9 | · | · | 13
Cc1[nH]n(-c2ccccc2)c(=O)c1C=Nc1ccc2[nH]c(=O)[nH]c2c1 | 1 | 2 | 1 | 1 | 4
Clc1cccc(CNc2ccn3nc(-c4ccco4)cc3n2)c1 | -1 | 26* | · | · | -13
NC(=O)c1ccsc1NC(=O)COC(=O)Cc1cccc2ccccc12 | 9 | 29* | 4 | 6 | 6
COCCNc1nc(Oc2cncc(Cl)c2)c2sccc2n1 | 2 | -14 | · | · | 13
O=C(NCc1cccc(Cl)c1)C1Cc2c(-c3ccccc3Oc3ccccc3)ccnc2O1 (centres undefined) | 1 | -12 | · | · | 10
Cn1c(=O)n(C)c2cc(S(=O)(=O)Nc3ccccc3O)ccc21 | 4 | -18 | 1 | 1 | 34
CCN(CC)c1ccc(/C=C(\C#N)c2ccccn2)cc1 | 1 | 26* | 3 | 3 | -16
COc1ccccc1C(=O)Nc1sc(C(=O)N2CCCC2)c(C)c1C#N | 1 | -1 | 0 | 1 | 17
O=C(NC1CCCCC1)C(c1ccnc2ccccc12)N1CCc2ccccc2C1 (centres undefined) | 1 | -7 | · | · | 9
COc1cc(/C=N/NS(=O)(=O)c2ccccc2)c(OC)c(OC)c1 | 16* | -4 | · | · | 11
COc1ccc(C(=O)NCC(c2cccs2)N2CCc3ccccc32)cc1OC (centres undefined) | 8 | 24* | · | · | -21
CCCS(=O)(=O)N1CCCC(C(=O)NCCN(Cc2ccccc2)C(C)C)C1 (centres undefined) | -1 | 32* | 0 | 0 | -6
CN1CCN(C(CNC(=O)C(=O)NC2CCCCC2)c2ccc(F)cc2)CC1 (centres undefined) | 0 | 18 | · | · | -11
CCOc1ccc2noc3c2c1C(=O)c1ccccc1-3 | 13 | 2 | 4 | 4 | 19
COCCn1c(SCC(=O)NNC(=O)Cc2ccccc2)nc2ccccc2c1=O | 0 | 25* | 0 | 0 | -7
Cc1ccc(S(=O)(=O)Cc2ccc(C(=O)N3CCN(c4cc(C)ccc4C)CC3)o2)cc1 | 0 | -3 | 0 | 1 | 9
CCCN1CCC(C)(C(=O)Nc2cccc(OC(C)C)c2)C1 (centres undefined) | 1 | 1 | · | · | 14
COc1ccc(CCNC(=O)c2cc(=O)c3cc(C)ccc3o2)cc1OC | 17* | -7 | · | · | -6
Cc1nn(C(=O)c2cccc([N+](=O)[O-])c2)c(C)c1Sc1ccccc1 | -1 | 26* | -1 | -1 | -8
CC(C)(C)C(=O)NC(=S)NNC(=O)c1ccc(Cl)cc1Cl | 119* | 59* | 103* | 171* | -32
CN1CCn2cnc(C(=O)NCc3ccccc3)c2C1=O | 5 | 11 | · | · | -9
SMILES | M1 ag parental | CHO-K1 Ca antag | TRPML3 ag | zfTRPN1 agonist | M1 PAM parental
Cc1cc(N2C(=O)C3C4C=CC(C4)C3C2=O)ccc1NC(=O)c1cccs1 (centres undefined) | -1 | 47* | 1 | 0 | -13
CNC(=O)C[C@H]1C(=O)N(c2ccc(OC)cc2)C[C@@H]1CSC | 0 | 0 | · | · | 7
CC(N)c1csc(Nc2nccc(C(F)(F)F)n2)n1 (centres undefined) | 0 | 4 | · | · | 2
COc1cccc(CNCc2ccc(OC)c3ccccc23)c1OC | 23* | 12 | · | · | -1
COCCNC(=O)C1CCCN(C(=O)c2ccc3c(c2)C(C)(C)CCC3(C)C)CC1 (centres undefined) | 1 | 7 | · | · | 8
C=CCn1c(SC)nnc1-c1ccc2ncccc2c1 | 17* | 2 | 1 | 2 | 15
CC1OC(CCc2cccc(Cl)c2)Cc2[nH]c(=S)[nH]c(=O)c21 (centres undefined) | 7 | 2 | · | · | -5
CCOc1ccc(S(N)(=O)=O)cc1-c1nc2c(C(C)(C)C)nn(C)c2c(=O)[nH]1 | 1 | -5 | -1 | -1 | 0
Cn1c2ccccc2c2n[nH]c(=S)nc21 | 15* | 7 | · | · | 12
c1ccc(-c2csc(-n3cnnn3)n2)cc1 | 0 | 30* | 1 | 2 | -7
COc1ccc(NC(=O)C2Cc3c(-c4ccc5c(c4)OCO5)ccnc3O2)cc1 (centres undefined) | 3 | -13 | · | · | 16
COc1ccc(CN2C(=O)C(CC(=O)NCC3CCCCC3)CC(C(=O)N(C)C)=C2C)cc1 (centres undefined) | 0 | -10 | · | · | 8
O=C(c1ccc([N+](=O)[O-])cc1Cl)N1CCN(Cc2ccccc2)CC1 | 0 | 2 | · | · | -9
CCOC(=O)C1=CCN(S(=O)(=O)c2ccccc2Br)C1c1ccc(Cl)c(Cl)c1 (centres undefined) | 1 | 29* | · | · | 2
CC1=C(C(=O)N(C(C)C)C(C)C)CC(CC(=O)NCC2CCCCC2)C(=O)N1Cc1ccc(C(C)(C)C)cc1 (centres undefined) | 0 | -25 | · | · | 10
Cc1cc(C)n(CCNC(=O)[C@H]2O[C@@H](n3cnc4c(N)ncnc43)[C@H](O)[C@@H]2O)n1 | 0 | -18 | · | · | 2
Nc1cc(S(=O)(=O)N2CCOCC2)ccc1Oc1cccc(Br)c1 | 3 | 24* | · | · | -3
C=C1C(=O)C=C2CN(C(=O)c3ccccc3)[C@@](Cc3ccc(F)cc3)(C(=O)OC)[C@@H]12 | 75* | 83* | 5 | 37* | -16
CC1CCCN(C(=O)COC(=O)CNC(=O)c2sc3ccccc3c2Cl)C1 (centres undefined) | 5 | -17 | · | · | 10
COc1cc(CCC(=O)NNC(=O)c2ccc(Cl)cc2)cc(OC)c1OC | 1 | -2 | · | · | 14
CC(=NO)c1ccc2c(c1)Cc1cc([N+](=O)[O-])ccc1-2 | 0 | 3 | · | · | -2
Cc1ccc(NC(=O)C2(C)CCN2C(=O)Cc2ccc(C(C)C)cc2)cc1 (centres undefined) | 1 | 0 | · | · | 3
CC(=O)Nc1cccc(NC(=O)c2ccccc2Cl)c1 | 0 | 0 | · | · | 9
Cc1cccc(OCc2nc3ccccc3c(=O)n2N)c1 | 1 | 6 | 1 | -1 | 7
Cc1cc(C(=O)Nc2cccc3c2O[C@H](CN(C)CC2CC2)[C@@H](C)CN([C@H](C)CO)C3=O)n(C)n1 | 10 | -28 | · | · | 56*
COCCNC(=O)c1cnn2c(C(F)F)cc(-c3ccc(C)cc3)nc12 | 0 | -4 | 0 | 0 | -5

Screening results (PubChem BioAssay)
